From ChEMBL document CHEMBL1123801, “Synthesis and antifungal activity of new 1-vinylimidazoles” (1987)
Converted amounts (≈) assume the structure as drawn.

Assays:
Format in all cases: functional
[1] = tested on: Trichophyton benhamiae; test: Minimum inhibitory concentration against Trichophyton asteroides
How it was run: (§1)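 Broth microdilution in Sabouraud's glucose broth. Final inocula 1×10^5 cells/mL for the yeast (C. albicans) and 1×10^5 conidia/mL for the mold (A. fumigatus) and the dermatophyte (T. asteroides). MIC read as the fungistatic end point. Lowest value of duplicated experiments.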

[2] = tested on: Candida albicans; test: Minimum inhibitory concentration (MIC) against Candida albicans; how it was run: as §1
[3] = tested on: Aspergillus fumigatus; test: Minimum inhibitory concentration (MIC) against Aspergillus fumigatus; how it was run: as §1

MIC [1] [µg/mL]	MIC [2] [µg/mL]	MIC [3] [µg/mL]	Structure (SMILES)
0.1 (≈ 0.278 µM)	12.5 (≈ 34.8 µM)	12.5 (≈ 34.8 µM)	C=C(c1cc(Cl)ccc1OC(C)c1ccc(Cl)cc1)n1ccnc1 (centres undefined)
0.1 (≈ 0.329 µM)	6.2 (≈ 20.4 µM)	3.1 (≈ 10.2 µM)	C=C(c1ccccc1OC(CC)c1ccccc1)n1ccnc1 (centres undefined)
0.4 (≈ 1.7 µM)	> 100	3.1 (≈ 13.2 µM)	C=C(c1cc(Cl)ccc1OC)n1ccnc1
3.1 (≈ 8.98 µM)	> 100	> 100	C=C(c1cc(Cl)cc(Cl)c1OCc1ccccc1)n1ccnc1
0.1 (≈ 0.308 µM)	50 (≈ 154 µM)	6.3 (≈ 19.4 µM)	C=C(c1cc(Cl)ccc1OCCc1ccccc1)n1ccnc1
1.6 (≈ 5.26 µM)	25 (≈ 82.1 µM)	12.5 (≈ 41.1 µM)	CC(C)=C(c1ccccc1OCc1ccccc1)n1ccnc1
0.1 (≈ 0.326 µM)	50 (≈ 163 µM)	12.5 (≈ 40.8 µM)	C=C(c1ccccc1OCCOc1ccccc1)n1ccnc1
0.8 (≈ 2.23 µM)	3.1 (≈ 8.63 µM)	0.8 (≈ 2.23 µM)	CC=C(c1cc(Cl)ccc1OCc1ccc(Cl)cc1)n1ccnc1
1.6 (≈ 7.99 µM)	> 100	12.5 (≈ 62.4 µM)	C=C(c1ccccc1OC)n1ccnc1
0.1 (≈ 0.285 µM)	25 (≈ 71.2 µM)	6.2 (≈ 17.7 µM)	C=C(c1cc(Cl)ccc1OCc1ccsc1Cl)n1ccnc1
0.1 (≈ 0.293 µM)	50 (≈ 147 µM)	1.6 (≈ 4.69 µM)	C=C(c1ccccc1OCCOc1ccc(Cl)cc1)n1ccnc1
0.8 (≈ 2.27 µM)	> 100	> 100	C=C(c1cc(Cl)ccc1OC(CCC)c1ccccc1)n1ccnc1 (centres undefined)
0.1 (≈ 0.381 µM)	25 (≈ 95.2 µM)	0.8 (≈ 3.04 µM)	C=C(c1cc(Cl)ccc1OCCC)n1ccnc1
0.1 (≈ 0.329 µM)	12.5 (≈ 41.1 µM)	25 (≈ 82.1 µM)	C=C(c1ccccc1OCc1ccc(CC)cc1)n1ccnc1
3.1 (≈ 9.74 µM)	25 (≈ 78.5 µM)	6.2 (≈ 19.5 µM)	CC(C)=C(c1ccccc1OCc1ccc(C)cc1)n1ccnc1
0.1 (≈ 0.295 µM)	> 100	12.5 (≈ 36.9 µM)	C=C(c1cc(Cl)ccc1OC(CC)c1ccccc1)n1ccnc1 (centres undefined)
0.2 (≈ 0.724 µM)	12.5 (≈ 45.2 µM)	3.1 (≈ 11.2 µM)	C=C(c1ccccc1OCc1ccccc1)n1ccnc1
3.1 (≈ 9.15 µM)	12.5 (≈ 36.9 µM)	3.1 (≈ 9.15 µM)	CC(C)=C(c1ccccc1OCc1cccc(Cl)c1)n1ccnc1
1.6 (≈ 4.72 µM)	6.2 (≈ 18.3 µM)	1.6 (≈ 4.72 µM)	CCC=C(c1cc(Cl)ccc1OCc1ccccc1)n1ccnc1
0.1 (≈ 0.322 µM)	6.2 (≈ 19.9 µM)	0.8 (≈ 2.57 µM)	C=C(c1ccccc1OCc1ccccc1Cl)n1ccnc1

MIC [1] [µg/mL]	MIC [2] [µg/mL]	MIC [3] [µg/mL]	Structure (SMILES)
3.1 (≈ 8.3 µM)	12.5 (≈ 33.5 µM)	1.6 (≈ 4.29 µM)	CC(C)=C(c1ccccc1OCc1ccc(Cl)cc1Cl)n1ccnc1
3.1 (≈ 9.74 µM)	25 (≈ 78.5 µM)	3.1 (≈ 9.74 µM)	C=C(c1ccccc1OCc1ccc(C(C)C)cc1)n1ccnc1
1.6 (≈ 4.18 µM)	12.5 (≈ 32.6 µM)	6.2 (≈ 16.2 µM)	CC(C)=C(c1ccccc1OCCCOc1ccc(Cl)cc1)n1ccnc1
0.2 (≈ 0.616 µM)	6.2 (≈ 19.1 µM)	3.1 (≈ 9.54 µM)	CC=C(c1cc(Cl)ccc1OCc1ccccc1)n1ccnc1
0.4 (≈ 1.87 µM)	> 100	3.1 (≈ 14.5 µM)	C=C(c1ccccc1OCC)n1ccnc1
0.1 (≈ 0.29 µM)	25 (≈ 72.4 µM)	3.1 (≈ 8.98 µM)	C=C(c1ccccc1OCc1ccc(Cl)c(Cl)c1)n1ccnc1
0.2 (≈ 0.723 µM)	25 (≈ 90.3 µM)	0.4 (≈ 1.45 µM)	C=C(c1cc(Cl)ccc1OCCCC)n1ccnc1
0.1 (≈ 0.311 µM)	12.5 (≈ 38.9 µM)	6.2 (≈ 19.3 µM)	C=C(c1ccccc1OCc1ccc([N+](=O)[O-])cc1)n1ccnc1
0.1 (≈ 0.438 µM)	100 (≈ 438 µM)	1.6 (≈ 7.01 µM)	C=C(c1ccccc1OCCC)n1ccnc1
0.2 (≈ 0.602 µM)	25 (≈ 75.2 µM)	1.6 (≈ 4.81 µM)	CC(C)=C(c1ccccc1OCCCc1ccccc1)n1ccnc1
0.1 (≈ 0.278 µM)	25 (≈ 69.6 µM)	0.4 (≈ 1.11 µM)	C=C(c1ccccc1OCCc1ccc(Cl)cc1Cl)n1ccnc1
3.1 (≈ 7.43 µM)	> 100	> 100	CC(C)=C(c1cc(Cl)ccc1OCCCOc1ccc(Cl)cc1)n1ccnc1
0.4 (≈ 1.25 µM)	12.5 (≈ 39 µM)	12.5 (≈ 39 µM)	C=C(c1ccccc1OC(C)c1ccc(OC)cc1)n1ccnc1 (centres undefined)
3.1 (≈ 7.6 µM)	12.5 (≈ 30.7 µM)	6.2 (≈ 15.2 µM)	CC(C)=C(c1cc(Cl)ccc1OCc1ccc(Cl)c(Cl)c1)n1ccnc1
50 (≈ 206 µM)	25 (≈ 103 µM)	1.6 (≈ 6.6 µM)	C=C(c1ccccc1OCCCC)n1ccnc1
0.2 (≈ 0.491 µM)	12.5 (≈ 30.7 µM)	0.8 (≈ 1.96 µM)	CCC=C(c1cc(Cl)ccc1OCc1ccc(Cl)cc1Cl)n1ccnc1
0.1 (≈ 0.329 µM)	12.5 (≈ 41.1 µM)	3.1 (≈ 10.2 µM)	C=C(c1ccccc1OCCCc1ccccc1)n1ccnc1
0.1 (≈ 0.344 µM)	25 (≈ 86.1 µM)	6.2 (≈ 21.4 µM)	C=C(c1ccccc1OC(C)c1ccccc1)n1ccnc1 (centres undefined)
6.2 (≈ 17.7 µM)	> 100	100 (≈ 285 µM)	C=C(c1cc(Cl)cc(Cl)c1OCc1ccsc1)n1ccnc1
3.1 (≈ 9.54 µM)	6.2 (≈ 19.1 µM)	1.6 (≈ 4.93 µM)	CC=C(c1ccccc1OCc1cccc(Cl)c1)n1ccnc1

MIC [1] [µg/mL]	MIC [2] [µg/mL]	MIC [3] [µg/mL]	Structure (SMILES)
1.6 (≈ 4.53 µM)	25 (≈ 70.8 µM)	12.5 (≈ 35.4 µM)	CC(C)=C(c1cc(Cl)ccc1OCc1ccc(C)cc1)n1ccnc1
25 (≈ 107 µM)	> 100	100 (≈ 426 µM)	C=C(c1ccc(Cl)cc1OC)n1ccnc1
0.4 (≈ 1.23 µM)	6.2 (≈ 19.1 µM)	12.5 (≈ 38.5 µM)	C=C(c1ccccc1OC(C)c1cccc(Cl)c1)n1ccnc1 (centres undefined)
0.2 (≈ 0.59 µM)	50 (≈ 148 µM)	1.6 (≈ 4.72 µM)	C=C(c1cc(Cl)ccc1OCCCc1ccccc1)n1ccnc1
0.1 (≈ 0.278 µM)	6.2 (≈ 17.3 µM)	12.5 (≈ 34.8 µM)	C=C(c1cc(Cl)ccc1OC(C)c1cccc(Cl)c1)n1ccnc1 (centres undefined)
0.1 (≈ 0.308 µM)	3.1 (≈ 9.54 µM)	6.2 (≈ 19.1 µM)	C=C(c1ccccc1OC(C)c1ccc(Cl)cc1)n1ccnc1 (centres undefined)
0.1 (≈ 0.308 µM)	25 (≈ 77 µM)	6.3 (≈ 19.4 µM)	C=C(c1cc(Cl)ccc1OC(C)c1ccccc1)n1ccnc1 (centres undefined)
1.6 (≈ 4.06 µM)	12.5 (≈ 31.7 µM)	0.4 (≈ 1.02 µM)	CC=C(c1cc(Cl)ccc1OCc1ccc(Cl)cc1Cl)n1ccnc1
6.2 (≈ 17.3 µM)	12.5 (≈ 34.8 µM)	0.1 (≈ 0.278 µM)	CC=C(c1ccccc1OCc1ccc(Cl)cc1Cl)n1ccnc1
0.1 (≈ 0.314 µM)	50 (≈ 157 µM)	0.8 (≈ 2.51 µM)	CC(C)=C(c1ccccc1OCCc1ccccc1)n1ccnc1
3.1 (≈ 8.9 µM)	25 (≈ 71.7 µM)	6.2 (≈ 17.8 µM)	CC(C)=C(c1ccccc1OCCCOc1ccccc1)n1ccnc1
0.1 (≈ 0.29 µM)	50 (≈ 145 µM)	1.6 (≈ 4.63 µM)	C=C(c1ccccc1OCc1ccc(Cl)cc1Cl)n1ccnc1
6.2 (≈ 16.3 µM)	> 100	> 100	C=C(c1cc(Cl)cc(Cl)c1OCc1ccc(Cl)cc1)n1ccnc1
0.1 (≈ 0.295 µM)	3.1 (≈ 9.15 µM)	1.6 (≈ 4.72 µM)	C/C=C(\c1ccccc1OC(C)c1cccc(Cl)c1)n1ccnc1 (centres undefined)
0.4 (≈ 1.26 µM)	12.5 (≈ 39.3 µM)	12.5 (≈ 39.3 µM)	C=C(c1ccccc1OC(CCC)c1ccccc1)n1ccnc1 (centres undefined)
0.8 (≈ 2.46 µM)	25 (≈ 77 µM)	1.6 (≈ 4.93 µM)	C=C(c1cc(Cl)ccc1OCc1ccc(C)cc1)n1ccnc1
3.1 (≈ 8.04 µM)	> 100	50 (≈ 130 µM)	C=C(c1cc(Cl)cc(Cl)c1OCc1ccsc1Cl)n1ccnc1
0.1 (≈ 0.282 µM)	12.5 (≈ 35.2 µM)	12.5 (≈ 35.2 µM)	C=C(c1ccccc1OCCCOc1ccc(Cl)cc1)n1ccnc1
